Screens: PubChem, The Scripps Research Institute Molecular Screening Center
TAAR1 antag: antagonists of human TAAR1; 360,000 compounds, 1.5% hits; inhibition, % at 3 µM; Q96RJ0; CHO RD-HGA16 TAAR1, Fluo-8 calcium fluorescence, antagonist;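 active means inhibition above a per-plate cutoff, the mean inhibition of test compounds on that plate plus 3 SD, cut at about 49% in these data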;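 further: 0% = DMSO plus EC80 beta-PEA response and 100% = DMSO alone without agonist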
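Material: CHO RD-HGA16 cells bearing hTAAR1; compound dosing: one-point dosing, 3 µM nominal final; schedule: dye loading 75 min at 37 °C, then 30 min room temperature; measured by: calcium fluorescence with Fluo-8; control set: vehicle and agonist controls; replication: n of 1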
OXTR ag: human OXTR agonism. P30559. CHO-OTR cells, Fluo-8 calcium fluorescence; normalized: DMSO 0%, oxytocin 100%. activation, % at 3 µM. 320,000 compounds, 0.32% hits. AID 2435;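 active means activation above the mean of all tested compounds plus 3 SD, cutoff set per screening run, cut at about 20% in these data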;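 further: peak over basal fluorescence ratio from a 100 s FLIPR kinetic read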
Target sequence (P30559 whole entry, looked up): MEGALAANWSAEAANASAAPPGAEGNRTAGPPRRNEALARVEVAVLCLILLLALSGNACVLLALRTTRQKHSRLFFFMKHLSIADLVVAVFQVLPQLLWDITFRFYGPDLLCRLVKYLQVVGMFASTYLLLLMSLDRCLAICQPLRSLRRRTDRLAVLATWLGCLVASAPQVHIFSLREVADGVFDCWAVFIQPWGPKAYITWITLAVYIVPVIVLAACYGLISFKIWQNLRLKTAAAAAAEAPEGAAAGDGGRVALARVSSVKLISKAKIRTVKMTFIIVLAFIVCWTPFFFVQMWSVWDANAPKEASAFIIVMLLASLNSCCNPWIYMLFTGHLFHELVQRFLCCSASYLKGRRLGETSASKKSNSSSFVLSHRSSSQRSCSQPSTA
V1R ag counter: activates human V1a receptor in oxytocin agonist counter-screen; P37288; CHO-V1R cells, Fluo-8 calcium fluorescence, agonist mode; 0% DMSO, 100% 3 nM vasopressin; activation, % at 3 µM; 320,000 compounds, 0.25% hits;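 active means activation above the mean activation of all tested compounds plus 3 SD, per screening run, cut at about 20% in these data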;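 further: signal is peak over basal fluorescence ratio across a 100 second FLIPR read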
OXTR potentiator: human OXTR potentiation. 320,000 compounds, 0.061% hits. CHO-OTR cells, Fluo-8 calcium fluorescence, potentiator mode; 0% = oxytocin EC15, 100% = EC100. P30559. activation, % at 3 µM;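 active means activation above that plate's cutoff, the mean activation of tested compounds plus 3 SD, cut at about 6.6% in these data, passing the limit was not always enough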;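 further: 100% uses oxytocin at 75 nM as the full agonist control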
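Replication – single well per compound, singlicate · Assay system – CHO cell line stably expressing human OTR · Timing – 6 min pre-incubation, 100 s read · Measure – normalized max/min fluorescence ratio, % activation · Doses – 3.0 µM, one dose · Detection – Fluo-8 calcium dye fluorescence · Probe or stimulus – oxytocin near EC15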
TAAR1 agonist: agonists of human TAAR1; Q96RJ0; CHO RD-HGA16 TAAR1, Fluo-8 calcium fluorescence; vehicle wells 0%, saturating PEA agonist 100%; activation, % at 3 µM; 360,000 compounds, 0.99% hits; AID 624467;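 active means activation above the mean activation of all test compounds in the run plus 3 SD, cut at about 38% in these data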
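Assay system: CHO-derived RD-HGA16 cells with stable Gα16 and human TAAR1; timing: 17-24 h seeding, 75 min 37 °C dye, 30 min RT; read-out: % activation from peak over basal fluorescence ratio, DMSO-to-PEA scaled; measured by: kinetic Fluo-8 calcium fluorescence; benchmarks: low control DMSO, high control PEA (EC100); doses: 3 µM single concentration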
Starred values were filed as active, the others as inactive. In the library only some 2.3% were active in any assay of this set; here they are far more common.

Results for Cc1cccc(C)c1NC(=O)C(=O)NCCc1c[nH]c2ccccc12 ?
TAAR1 antag: 5.2; OXTR ag: 16.5; V1R ag counter: 7.4; OXTR potentiator: -8.6; TAAR1 agonist: 45.6*

What do the screens show for `CC(C)(C)c1ccc(OCc2ccc(C(=O)N/N=C/c3ccc(O)c(O)c3)cc2)cc1`?
TAAR1 antag: 53.0*; OXTR ag: 0.8; V1R ag counter: 0.8; OXTR potentiator: 1.8; TAAR1 agonist: 16.3

What do the screens show for `CC(=O)c1ccc(NC(=O)Nc2ccc(NS(=O)(=O)c3ccc(C)cc3)cc2)cc1`?
TAAR1 antag: 55.5*; OXTR ag: 0.7; V1R ag counter: 1.8; OXTR potentiator: -11.7; TAAR1 agonist: 6.3

Results for CCOc1ccc(-n2ccnc(SCC(=O)NCCc3ccccc3)c2=O)cc1 ?
TAAR1 antag: -24.6; OXTR ag: -0.4; V1R ag counter: -0.6; OXTR potentiator: 1.9; TAAR1 agonist: 0.6

Results for CCOC(=O)C1CCN(C(=O)CCc2ccc(S(=O)(=O)NCC(C)C)cc2)CC1 ?
TAAR1 antag: -21.8; OXTR ag: -1.7; V1R ag counter: 1.8; OXTR potentiator: -8.1; TAAR1 agonist: -0.3

How did CC(=O)Oc1ccc2c(c1)C(=O)CCCCCC(=O)O2 do in these assays?
TAAR1 antag: -0.1; TAAR1 agonist: 0.3

Results for C=CCC[C@H](Cc1ccc(F)cc1)C(=O)OC[C@@H](Cc1c[nH]c2ccccc12)NC(=O)[C@@H](CC=C)CC(=O)N[C@@H](CO)Cc1ccccc1 ?
TAAR1 antag: 11.3; OXTR ag: -0.7; V1R ag counter: -0.7; OXTR potentiator: -7.2; TAAR1 agonist: 5.0

How did COc1ccc(-c2csc3nc(C)nc(N4CCCCC4)c23)cc1OC do in these assays?
TAAR1 antag: 4.8; OXTR ag: -2.5; V1R ag counter: -0.5; OXTR potentiator: 7.2; TAAR1 agonist: 0.6

How did O=C(CCNC(=O)c1ccco1)NNC(=O)c1ccc(Br)cc1 do in these assays?
TAAR1 antag: -1.6; TAAR1 agonist: 4.8

What do the screens show for `O=[N+]([O-])c1ccc2nc(NN=Cc3ccc(O)cc3)sc2c1`?
TAAR1 antag: 50.8*; TAAR1 agonist: 11.6

Results for Cc1nn(-c2ccccc2)nc1C(=O)Nc1cccc(C(=O)NC2CC2)c1 ?
TAAR1 antag: 59.9*; TAAR1 agonist: 10.9

Results for O=C(CSc1ccc(-c2nc3ccccc3[nH]2)cn1)Nc1ccc(S(=O)(=O)N2CCCC2)cc1 ?
TAAR1 antag: 51.2*; OXTR ag: 0.9; V1R ag counter: 3.6; OXTR potentiator: -7.7; TAAR1 agonist: 7.9

How did COc1cccc(N=Nc2ccc(O)c3ncccc23)c1 do in these assays?
TAAR1 antag: 70.3*; OXTR ag: -2.1; V1R ag counter: 1.1; OXTR potentiator: 8.0; TAAR1 agonist: 17.7

What do the screens show for `C=C1CCN([C@@H](C)C(=O)NCc2ccc(Cl)cc2)S(=O)(=O)c2ccccc21`?
TAAR1 antag: 23.4; OXTR ag: 2.5; V1R ag counter: 1.5; OXTR potentiator: -12.0; TAAR1 agonist: 11.5

Results for Cn1cccc1/C=C1\SC(=O)N(CC(=O)Nc2ccc(Cl)cc2)C1=O ?
TAAR1 antag: 54.6*; OXTR ag: 1.4; V1R ag counter: 2.7; OXTR potentiator: 2.5; TAAR1 agonist: 27.5

How did O=C(Nc1ccc(N2CCOCC2)cc1)c1cc(-c2ccncc2)nc2ccccc12 do in these assays?
TAAR1 antag: 22.3; OXTR ag: -0.1; V1R ag counter: 0.6; OXTR potentiator: -4.0; TAAR1 agonist: 10.5

How did C[C@@H](C(=O)NCc1ccccc1)[C@H]1C[C@]1(C)[C@H](NC(=O)OCc1ccccc1)c1ccccc1 do in these assays?
TAAR1 antag: 61.7*; OXTR ag: -0.9; V1R ag counter: -0.2; OXTR potentiator: -23.7; TAAR1 agonist: 12.7

What do the screens show for `O=C1c2cccc3c([N+](=O)[O-])ccc(c23)C(=O)N1c1ccc(Cl)cn1`?
TAAR1 antag: 70.8*; OXTR ag: 1.1; V1R ag counter: 2.4; OXTR potentiator: -12.1; TAAR1 agonist: 1.5
